According to ChEMBL document CHEMBL4828745, “Discovery and Structure-Activity Relationships of Quinazolinone-2-carboxamide Derivatives as Novel Orally Efficacious Antimalarials” (J Med Chem, 2021):
pIC50: −log10 of the molar value. In brackets after ≈: the same amount, converted by molar mass.

How the values were obtained:
[1] = tested on: Plasmodium falciparum; experiment: Antiplasmodial activity against Plasmodium falciparum 3D7 infected in human erythrocyte assessed as intraerythrocytic growth inhibition incubated for 72 hrs by DAPI-staining based imaging analysis; format: functional, organism-based; conditions: 3D7, 72 h
Method in brief: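 P. falciparum 3D7 cultured in RPMI1640 with hypoxanthine, HEPES, 2.5 mg/mL AlbuMAX II and 5% human serum. Sorbitol-synchronized rings exposed 72 h at 37 °C under 5% CO2/5% O2, then DAPI-stained with saponin/Triton X-100 for 8 h in the dark. High-content imaging with spot detection. Duplicate points. Reference antimalarials run in each assay.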

[2] = Cytotoxicity against human HEK293 cells assessed as cell viability incubated for 72 hrs by Alamar blue assay; format: cell-based
Method in brief: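 HEK293 cells handled with the same incubation, compound addition and timing as the 72 h parasite assay. Alamar Blue, diluted in growth medium, was incubated 4 h at 37 °C/5% CO2, then 20 h at room temperature before plate read.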

[3] = Intrinsic clearance in rat liver microsomes at […] by LC-MS/MS analysis; format: ADME, Microsome
Method in brief: (§1)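 Liver microsomes (human, mouse or rat) at 0.4 mg/mL protein, 37 °C, with an NADPH-regenerating system. Compound at 0.25 or 0.5 μM. Acetonitrile/diazepam quench, LC-MS quantitation. CLint from the first-order degradation rate constant.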

[4] = Intrinsic clearance in human liver microsomes at […] by LC-MS/MS analysis; format: ADME, Microsome; method in brief: as §1
[5] = Intrinsic clearance in mouse liver microsomes at […] by LC-MS/MS analysis; format: ADME, Microsome; method in brief: as §1
[6] = Kinetic solubility of the compound in pH 6.5 phosphate buffer by nephelometry; format: physicochemical; conditions: read-out: Kinetic_solubility
Method in brief: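 DMSO stock spiked into pH 6.5 phosphate buffer (1% DMSO final). After 30 min, solubility range estimated by nephelometry.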

[7] = Apparent permeability of the compound from apical to basolateral side in human Caco-2 cells at 20 uM measured after 120 mins by LC-MS analysis; format: ADME, cell-based
Method in brief: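 Caco-2 monolayers, apical-to-basolateral direction, in pH 7.4 HBSS with 20 mM HEPES on both sides. Donor at nominal 20 μM, 0.1% DMSO final. Flux followed over 120 min. Quantified by LC-MS with mass balance to derive Papp.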

[8] = tested on: Plasmodium falciparum; experiment: Antimalarial activity against Plasmodium falciparum Cam3.1 harbouring Pf-crt, Pf-mdrl,Pf-dhfr, Pf-dhps, pf-kelch13 mutated loci assessed as inhibition of parasite growth incubated for […] by [3H]hypoxanthine incorporation assay based liquid scintillation counting method; format: functional, organism-based
Method in brief: (§2)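 Drug-resistant laboratory P. falciparum strains were compared against the sensitive strain NF54. Growth inhibition was read by a modified [3H]hypoxanthine incorporation assay over 72 h. IC50 is the mean of two independent biological replicates. Chloroquine and artesunate served as controls.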

[9] = tested on: Plasmodium falciparum; experiment: Antimalarial activity against Plasmodium falciparum TM90C2b harbouring Pf-crt, Pf-mdrl,Pfd-hfr, Pf-cytbQ0 mutated loci assessed as inhibition of parasite growth incubated for […] by [3H]hypoxanthine incorporation assay based liquid scintillation counting method; format: functional, organism-based; method in brief: as §2
[10] = tested on: Plasmodium falciparum; experiment: Antimalarial activity against Plasmodium falciparum Dd2 harbouring Pf-crt, Pf-mdrl,Pf-dhfr, Pf-dhps mutated loci assessed as inhibition of parasite growth incubated for […] by [3H]hypoxanthine incorporation assay based liquid scintillation counting method; format: functional, organism-based; method in brief: as §2
[11] = tested on: Plasmodium falciparum; experiment: Antimalarial activity against Plasmodium falciparum 7G8 harbouring Pf-crt, Pf-mdrl,Pf-dhfr, Pf-dhps mutated loci assessed as inhibition of parasite growth incubated for […] by [3H]hypoxanthine incorporation assay based liquid scintillation counting method; format: functional, organism-based; method in brief: as §2
[12] = tested on: Plasmodium falciparum; experiment: Antimalarial activity against Plasmodium falciparum NF54 assessed as inhibition of parasite growth incubated for 72 hrs by [3H]hypoxanthine incorporation assay based liquid scintillation counting method
[13] = tested on: Plasmodium falciparum; experiment: Antimalarial activity against Plasmodium falciparum K1 harbouring Pf-crt, Pf-mdrl,Pf-dhfr, Pf-dhps mutated loci assessed as inhibition of parasite growth incubated for […] by [3H]hypoxanthine incorporation assay based liquid scintillation counting method; format: functional, organism-based; method in brief: as §2

Row | SMILES | pIC50 [1] | CC50 at 72 h [2] [µM] | also measured
1 | CCc1cccc(CNC(=O)c2nc3cccc(COCc4cccc(C(=O)O)c4)c3c(=O)[nH]2)c1 | 5.80 | > 20 | 
2 | COc1cccc(CNC(=O)c2nc3ccc(F)c(OCCc4ccc(C(=O)O)cc4)c3c(=O)[nH]2)c1 | 5.62 | > 20 | 
3 | O=C(O)c1ccc(COCc2cccc3nc(C(=O)NCc4ccccc4)[nH]c(=O)c23)cc1 | 6.55 | > 20 | 
4 | CCc1cccc(CNC(=O)c2nc3ccc(F)c(COc4ccc(C(=O)O)cc4)c3c(=O)[nH]2)c1 | 5.16 | > 20 | 
5 | CCc1ccnc(CNC(=O)c2nc3cccc(COCc4ccc(C(=O)O)cc4)c3c(=O)[nH]2)c1 | 6.05 | > 20 | 
6 | CCc1ccccc1CNC(=O)c1nc2ccc(F)c(OCCc3ccc(C(=O)O)cc3)c2c(=O)[nH]1 | < 4.70 | > 20 | 
7 | O=C(O)c1ccc(CCOc2c(F)ccc3nc(C(=O)NCc4ccccc4)[nH]c(=O)c23)cc1 | 5.44 | > 20 | CLH [3]: 123 uL/ml.millig; CLH [4]: 7 uL/ml.millig; CLH [5]: 12 uL/ml.millig; solubility kinetic [6]: 6.3 µg/mL (≈ 13.7 µM); Papp A→B at 2 h, 20 µM [7]: 16 ×10⁻⁶ cm/s
8 | CCc1ccc(CNC(=O)c2nc3cccc(COCc4ccc(C(=O)O)cc4)c3c(=O)[nH]2)cc1 | 7.14 | > 20 | 
9 | CCc1cccc(CNC(=O)c2nc3ccc(Br)c(COCc4ccc(C(=O)O)cc4)c3c(=O)[nH]2)c1 | < 4.70 | > 20 | 
10 | CCc1cccc(CNC(=O)c2nc3cc(COCc4ccc(C(=O)O)cc4)ccc3c(=O)[nH]2)c1 | < 4.70 | > 20 | 
11 | COc1cccc(CNC(=O)c2nc3ccc(F)c(OCCc4ccc(N)cc4)c3c(=O)[nH]2)c1 | < 4.70 | > 20 | 
12 | CCc1cccc(CNC(=O)c2nc3c(F)ccc(COCc4ccc(C(=O)O)cc4)c3c(=O)[nH]2)c1 | 7.27 | > 20 | 
13 | COc1cccc(CNC(=O)c2nc3cccc(COCc4ccc(C(=O)O)cc4)c3c(=O)[nH]2)c1 | 6.74 | > 20 | 
14 | O=C(O)c1ccc(CCOc2c(F)ccc3nc(C(=O)NCc4cccc(C5CC5)c4)[nH]c(=O)c23)cc1 | 5.32 | > 20 | 
15 | CCNC(=O)c1ccc(CCOc2c(F)ccc3nc(C(=O)NCc4cccc(CC)c4)[nH]c(=O)c23)cc1 | < 4.70 | > 20 | 
16 | O=C(O)c1ccc(COCc2cccc3nc(C(=O)NCc4cccc(C(F)(F)F)c4)[nH]c(=O)c23)cc1 | 6.39 | > 20 | CLH [3]: 42 uL/ml.millig; CLH [4]: 7 uL/ml.millig
17 | CCc1cncc(CNC(=O)c2nc3cccc(COCc4ccc(C(=O)O)cc4)c3c(=O)[nH]2)c1 | 6.26 | > 20 | CLH [3]: 78 uL/ml.millig; CLH [4]: 13 uL/ml.millig; solubility kinetic [6]: 1.6 µg/mL (≈ 3.39 µM)
18 | CCc1cccc(CNC(=O)c2nc3c(COCc4ccc(C(=O)O)cc4)cccc3c(=O)[nH]2)c1 | < 4.70 | > 20 | 
19 | CCc1cccc(CNC(=O)c2nc3ccc(F)c(COCc4ccc(C(=O)O)cc4)c3c(=O)[nH]2)c1 | 5.35 | > 20 | 
20 | CCc1cccc(CNC(=O)c2nc3cccc(CSCc4ccc(C(=O)O)cc4)c3c(=O)[nH]2)c1 | 5.26 | > 20 | 
21 | CCc1cccc(CN(C)C(=O)c2nc3ccc(F)c(OCCc4ccc(C(=O)O)cc4)c3c(=O)[nH]2)c1 | < 4.70 | > 20 | 
22 | CCc1cccc(NC(=O)c2nc3ccc(F)c(OCCc4ccc(C(=O)O)cc4)c3c(=O)[nH]2)c1 | 5.50 | > 20 | 
23 | CCc1cccc(CNC(=O)c2nc3cccc(COCc4ccc(C(N)=O)cc4)c3c(=O)[nH]2)c1 | 6.51 | > 20 | CLH [3]: 636 uL/ml.millig; CLH [4]: 83 uL/ml.millig; solubility kinetic [6]: < 3.1 µg/mL

Row | SMILES | pIC50 [1] | CC50 at 72 h [2] [µM] | also measured
24 | COc1cccc(CNC(=O)c2nc3ccc(F)c(OCCc4ccccc4)c3c(=O)[nH]2)c1 | < 4.70 | > 20 | 
25 | O=C(O)c1ccc(CCOc2c(F)ccc3nc(C(=O)NCc4cccc(OCC5CC5)c4)[nH]c(=O)c23)cc1 | 5.78 | > 20 | 
26 | CCc1cccc(C(C)NC(=O)c2nc3cccc(COCc4ccc(C(=O)O)cc4)c3c(=O)[nH]2)c1 (stereo not drawn) | 5.23 | > 20 | 
27 | CCc1cccc(CNC(=O)c2nc3ccc(F)c(OCCc4ccc(C(N)=O)cc4)c3c(=O)[nH]2)c1 | < 4.70 | > 20 | 
28 | CCc1cccc(CNC(=O)c2nc3ccc(COCc4ccc(C(=O)O)cc4)cc3c(=O)[nH]2)c1 | 5.79 | > 20 | 
29 | CCc1cccc(CNC(=O)c2nc3c(OC)ccc(COCc4ccc(C(=O)O)cc4)c3c(=O)[nH]2)c1 | 5.72 | > 20 | 
30 | CCN(CC)CCCC(C)Nc1ccnc2cc(Cl)ccc12 (stereo not drawn) [CHLOROQUINE] |  |  | pIC50 [8]: 6.80; pIC50 [9]: 7.17; pIC50 [10]: 8.00
31 | CCc1cccc(CNC(=O)c2nc3ccc(F)c(OCCc4ccc(C(=O)O)cc4)c3c(=O)[nH]2)c1 | 6.38 | > 20 | CLH [3]: 485 uL/ml.millig; CLH [5]: 69 uL/ml.millig; solubility kinetic [6]: 12.5 µg/mL (≈ 25.5 µM); Papp A→B at 2 h, 20 µM [7]: 44 ×10⁻⁶ cm/s
32 | CCc1cccc(C(C)NC(=O)c2nc3ccc(F)c(OCCc4ccc(C(=O)O)cc4)c3c(=O)[nH]2)c1 (stereo not drawn) | 5.29 | > 20 | 
33 | CCc1cccc(CNC(=O)c2nc3cccc(COc4ccc(C(=O)O)cc4)c3c(=O)[nH]2)c1 | < 4.70 | > 20 | 
34 | CCc1cccc(CNC(=O)c2nc3ccc(OC)c(COCc4ccc(C(=O)O)cc4)c3c(=O)[nH]2)c1 | < 4.70 | > 20 | 
35 | CCc1cccc(CNC(=O)c2nc3cccc(CN(C)Cc4ccc(C(=O)O)cc4)c3c(=O)[nH]2)c1 | 5.94 | > 20 | 
36 | COc1cc(CNC(=O)c2nc3ccc(F)c(OCCc4ccc(C(=O)O)cc4)c3c(=O)[nH]2)ccc1F | 5.72 | > 20 | 
37 | CC(C)c1cccc(CNC(=O)c2nc3ccc(F)c(OCCc4ccc(C(=O)O)cc4)c3c(=O)[nH]2)c1 | 5.94 | > 20 | 
38 | CCc1cccc(CNC(=O)c2nc3cccc(COc4ccc(CC(=O)O)cc4)c3c(=O)[nH]2)c1 | < 4.70 | > 20 | 
39 | C[C@H]1[C@H](OC(=O)CCC(=O)O)O[C@@H]2O[C@@]3(C)CC[C@H]4[C@H](C)CC[C@@H]1[C@@]24OO3 [ARTESUNATE] | 9.22 |  | pIC50 [8]: 8.40; pIC50 [9]: 8.70; pIC50 [10]: 8.22; pIC50 [11]: 8.52; pIC50 [12]: 8.22; pIC50 [13]: 8.40
40 | CCc1ccc(CNC(=O)c2nc3ccc(F)c(OCCc4ccc(C(=O)O)cc4)c3c(=O)[nH]2)cc1 | 5.94 | > 20 | 
41 | CCc1cccc(CNC(=O)c2nc3ccc(F)c(COc4ccc(CC(=O)O)cc4)c3c(=O)[nH]2)c1 | < 4.70 | > 20 | 
42 | CCc1cccc(CNC(=O)c2nc3ccc(Cl)c(COCc4ccc(C(=O)O)cc4)c3c(=O)[nH]2)c1 | < 4.70 | > 20 | 
43 | CCc1cccc(CNC(=O)c2nc3c(Cl)ccc(COCc4ccc(C(=O)O)cc4)c3c(=O)[nH]2)c1 | 6.80 | > 20 | 
44 | Cc1cc(CNC(=O)c2nc3ccc(F)c(OCCc4ccc(C(=O)O)cc4)c3c(=O)[nH]2)ccc1F | 6.23 | > 20 | 
45 | O=C(O)c1ccc(CCOc2c(F)ccc3nc(C(=O)NCC4CCCCC4)[nH]c(=O)c23)cc1 | < 4.70 | > 20 | CLH [3]: 740 uL/ml.millig; CLH [4]: 7 uL/ml.millig; CLH [5]: 62 uL/ml.millig; solubility kinetic [6]: < 1.6 µg/mL; Papp A→B at 2 h, 20 µM [7]: 32 ×10⁻⁶ cm/s
